Test results: ChEMBL document CHEMBL3817728, “Synthesis, Evaluation, and Mechanism Study of Novel Indole-Chalcone Derivatives Exerting Effective Antitumor Activity Through Microtubule Destabilization in Vitro and in Vivo” (J Med Chem, 2016)
Calls of active or inactive are those of the source. The calls are words filed in the database; no cut-off is given here.

Key:
[1] = Selectivity ratio of IC50 for human MCF10A cells to IC50 for human A549 cells; type: ADME, cell-based; settings: MCF10A cells versus A549 cells, read-out: Ratio IC50
How it was run: (§1)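 Selectivity ratio = IC50 in normal cells / IC50 in A549; IC50 values mean ± SE from dose-response curves of at least three independent experiments. HUVECs kept quiescent in endothelial cell medium with 0.5% fetal calf serum, no growth factor.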

A549 [2] = assay: Disruption of mitochondrial membrane potential in human A549 cells assessed as green fluorescence intensity at 3 nM after 24 hrs by JC1 staining-based flow cytometric method (reference value: 0.02%); type: functional
[3] = Cytotoxicity against human A549/CDDP cells assessed as growth inhibition after 48 hrs by MTT assay; type: functional, cell-based; settings: A549, 48 h
How it was run: (§2)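 Drug-resistant lines were tested by a 48 h MTT viability assay. IC50 was derived from dose-response curves and reported as mean ± SE of at least three independent experiments.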

[4] = Cytotoxicity against HLF assessed as growth inhibition after 48 hrs by MTT assay; settings: Homo sapiens
How it was run: (§3)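 Non-tumorigenic cells given 48 h compound exposure, and viability read by MTT. IC50 is mean ± SE from dose-response curves of at least three independent experiments. HUVECs were kept quiescent in endothelial cell medium with 0.5% fetal calf serum and no growth factor.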

A549 [5] = assay: Disruption of mitochondrial membrane potential in human A549 cells assessed as red fluorescence intensity at 10 nM after 24 hrs by JC1 staining-based flow cytometric method (reference value: 99.2%); type: functional
[6] = Cytotoxicity against human MCF10A cells assessed as growth inhibition after 48 hrs by MTT assay; type: cell-based; settings: MCF-10A; how it was run: as §3
A549 [7] = assay: Induction of apoptosis in human A549 cells assessed as viable cells at 1 nM after 48 hrs by annexin V-FITC/propidium iodide staining-based flow cytometric method (reference value: 98.1%); type: functional; settings: A549, 48 h, read-out: Activity
How it was run: (§4)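 A549 cells exposed 24 h or 48 h at indicated concentrations, then trypsinized, harvested and stained with Annexin V-FITC and PI; flow cytometry quadrants scored as necrotic (upper left), late apoptotic (upper right), live (bottom left) and early apoptotic (bottom right). Five independent experiments, representative shown.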

[8] = Cytotoxicity against human MCF7/DX cells assessed as growth inhibition after 48 hrs by MTT assay; type: functional, cell-based; how it was run: as §2
A549 [9] = assay: Induction of apoptosis in human A549 cells assessed as early apoptotic cells at 10 nM after 48 hrs by annexin V-FITC/propidium iodide staining-based flow cytometric method (reference value: 1.95%); type: functional
A549 [10] = assay: Induction of apoptosis in human A549 cells assessed as late apoptotic cells at 10 nM after 48 hrs by annexin V-FITC/propidium iodide staining-based flow cytometric method (reference value: 0.01%); type: functional
[11] = Cytotoxicity against human Bel7402 cells assessed as cell viability after 48 hrs by MTT assay; type: functional, cell-based; settings: Bel-7402, 48 h
How it was run: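 Cancer cell lines treated with compound for 48 h, and viability read by MTT assay. IC50 given as mean ± SD from at least three independent experiments.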

A549 [12] = assay: Induction of apoptosis in human A549 cells assessed as necrotic cells at 3 nM after 24 hrs by annexin V-FITC/propidium iodide staining-based flow cytometric method (reference value: 0.03%); type: functional
A549 [13] = assay: Cell cycle arrest in human A549 cells assessed as accumulation at sub-G1 phase at 3 to 10 nM after 24 to 72 hrs by propidium iodide staining-based flow cytometric analysis; type: functional
How it was run: (§5)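 A549 cells exposed to compound for 24, 48 or 72 h, then trypsinized and harvested. DNA stained with propidium iodide and analyzed by flow cytometry. Percentage of cells in each cell-cycle phase was quantified from the DNA histograms, with sub-G1 taken as the hypodiploid peak. Performed at least three times; representative experiments shown.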

Tubulin = Tubulin (Sus scrofa, UniProt P02554+P02550); assay: Inhibition of porcine brain tubulin polymerization measured every 60 secs for 60 mins by DAPI staining-based fluorescence assay
MCF7 = assay: Resistance index, ratio of IC50 for human MCF7/DX cells to IC50 for human MCF7 cells; type: functional
A549 [14] = assay: Induction of apoptosis in human A549 cells assessed as necrotic cells at 1 nM after 48 hrs by annexin V-FITC/propidium iodide staining-based flow cytometric method (reference value: 0.01%); type: functional
A549 [15] = assay: Cell cycle arrest in human A549 cells assessed as decrease in cell level at G1 phase at 1 to 10 nM after 24 to 48 hrs by propidium iodide staining-based flow cytometric analysis; type: functional; how it was run: as §5
HUVEC = assay: Cytotoxicity against quiescent HUVEC assessed as growth inhibition after 48 hrs in presence of 0.5% fetal calf serum and absence of growth factor by MTT assay; type: cell-based; settings: Homo sapiens; how it was run: as §3
A549 [16] = assay: Induction of apoptosis in human A549 cells assessed as late apoptotic cells at 3 nM after 24 hrs by annexin V-FITC/propidium iodide staining-based flow cytometric method (reference value: 0.01%); type: functional
Mus musculus = assay: Toxicity in BALB/c nude mouse xenografted with human A549 cells assessed as loss of body weight at 30 mg/kg, ip administered every other day for 1 month measured every other day post dose relative to vehicle-treated control; type: organism-based; settings: in vivo
A549 [17] = assay: Disruption of mitochondrial membrane potential in human A549 cells assessed as green fluorescence intensity at 10 nM after 24 hrs by JC1 staining-based flow cytometric method (reference value: 0.02%); type: functional
[18] = Selectivity ratio of IC50 for quiescent HUVEC to IC50 for human A549 cells; type: ADME, cell-based; settings: quiescent HUVEC versus A549 cells, read-out: Ratio IC50; how it was run: as §1
[19] = Cytotoxicity against human A2780/TAX cells assessed as growth inhibition after 48 hrs by MTT assay; type: functional, cell-based; how it was run: as §2
A549 [20] = assay: Resistance index, ratio of IC50 for human A549/CDDP cells to IC50 for human A549 cells; type: functional
A549 [21] = assay: Induction of apoptosis in human A549 cells assessed as viable cells at 3 nM after 24 hrs by annexin V-FITC/propidium iodide staining-based flow cytometric method (reference value: 98.9%); type: functional; settings: A549, 24 h, read-out: Activity; how it was run: as §4
[22] = Selectivity ratio of IC50 for human BJ cells to IC50 for human A549 cells; type: ADME, cell-based; settings: BJ cells versus A549 cells, read-out: Ratio IC50; how it was run: as §1
[23] = Metabolic stability in Sprague-Dawley rat liver microsomes assessed as compound remaining at 180 mins in presence of NADPH regenerating system by HPLC method; type: ADME; settings: read-out: Stability
How it was run: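 Rat liver microsomes incubated with compound at 37 ℃ for indicated times in buffer containing NADPH regenerating system; residual parent determined by HPLC.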

A549 [24] = assay: Induction of apoptosis in human A549 cells assessed as early apoptotic cells at 3 nM after 24 hrs by annexin V-FITC/propidium iodide staining-based flow cytometric method (reference value: 1.07%); type: functional
A549 [25] = assay: Induction of apoptosis in human A549 cells assessed as viable cells at 3 nM after 48 hrs by annexin V-FITC/propidium iodide staining-based flow cytometric method (reference value: 98.1%); type: functional; settings: A549, 48 h, read-out: Activity; how it was run: as §4
A549 [26] = assay: Disruption of mitochondrial membrane potential in human A549 cells at 1 to 10 nM after 24 hrs by JC1/Hoechst 33342 staining-based laser scanning confocal microscopy; type: functional, cell-based
How it was run: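 After 24 h compound treatment, A549 cells were incubated with JC-1 for 30 min and visualized by laser scanning confocal microscopy.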

## COc1ccc2c(/C=C(\C)C(=O)c3cc(OC)c(OC)c(OC)c3)c[nH]c2c1
[1]
  selectivity ratio: 891
A549 [2]
  Activity: 43.8%
[3]
  IC50: 4 nM
[4]
  IC50: 5670 nM
A549 [5]
  Activity: 40.7%
[6]
  IC50: 2670 nM
A549 [7]
  viability at 0.001 µM: 66.8%
[8]
  IC50: 9 nM
A549 [9]
  Activity: 8.41%
A549 [10]
  Activity: 70.2%
[11]
  IC50: 9 nM
A549 [12]
  Activity: 1.07%
A549 [13]
  Activity: Active
Tubulin
  IC50: 2680 nM
MCF7
  Ratio IC50: 1.5
A549 [14]
  Activity: 1.52%
A549 [15]
  Activity: Active
HUVEC
  IC50: 163 nM
A549 [16]
  Activity: 3.56%
Mus musculus
  Activity: Non-toxic
A549 [17]
  Activity: 57.2%
[18]
  selectivity ratio: 54.3
[19]
  IC50: 124 nM
A549 [20]
  Ratio IC50: 1.33
A549 [21]
  viability at 0.003 µM: 69.7%
[22]
  selectivity ratio: 2970
[23]
  remaining at 3 h: 42.4%
A549 [24]
  Activity: 28.6%
A549 [25]
  viability at 0.003 µM: 33.9%
A549 [26]
  Activity: Active
